According to ChEMBL document CHEMBL3351278, “Pyridine-3-carboxamide-6-yl-ureas as novel inhibitors of bacterial DNA gyrase: structure based design, synthesis, SAR and antimicrobial activity” (Eur J Med Chem, 2014):
≈ marks a conversion by molar mass, not a printed value.

How the values were obtained:
Escherichia coli [1] = assay: Antibacterial activity against Escherichia coli ATCC 25922 incubated for 24 hrs by broth microdilution method; type: functional; conditions: ATCC 25922, 24 h
DNA gyrase subunit B = DNA gyrase subunit B (Staphylococcus aureus, UniProt P0A0K8); assay: Inhibition of Staphylococcus aureus GyrB assessed reduction in DNA supercoiling activity by malachite green dye based by spectrophotometry
Staphylococcus aureus [2] = assay: Antibacterial activity against Staphylococcus aureus ATCC 29213 incubated for 24 hrs by broth microdilution method; type: functional; conditions: ATCC 29213, 24 h
[3] = biological target: DNA topoisomerase 4 subunit B (Staphylococcus aureus, UniProt P0C1S7); assay: Inhibition of Staphylococcus aureus ParE
DNA gyrase = DNA gyrase (Escherichia coli, UniProt P0AES4+P0AES6); assay: Inhibition of Escherichia coli GyrB A2B2 subunits assessed reduction in DNA supercoiling activity by malachite green dye based by spectrophotometry; type: protein-complex assay
Method in brief: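 Inhibition was measured as loss of ATPase activity of the E. coli GyrB enzyme and reported as IC50.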

[4] = biological target: DNA topoisomerase 4 subunit B (Escherichia coli K-12, UniProt P20083); assay: Inhibition of Escherichia coli ParE
Chain of DNA topoisomerase 4 subunit B (Escherichia coli K-12, UniProt P20083) (P20083 whole entry): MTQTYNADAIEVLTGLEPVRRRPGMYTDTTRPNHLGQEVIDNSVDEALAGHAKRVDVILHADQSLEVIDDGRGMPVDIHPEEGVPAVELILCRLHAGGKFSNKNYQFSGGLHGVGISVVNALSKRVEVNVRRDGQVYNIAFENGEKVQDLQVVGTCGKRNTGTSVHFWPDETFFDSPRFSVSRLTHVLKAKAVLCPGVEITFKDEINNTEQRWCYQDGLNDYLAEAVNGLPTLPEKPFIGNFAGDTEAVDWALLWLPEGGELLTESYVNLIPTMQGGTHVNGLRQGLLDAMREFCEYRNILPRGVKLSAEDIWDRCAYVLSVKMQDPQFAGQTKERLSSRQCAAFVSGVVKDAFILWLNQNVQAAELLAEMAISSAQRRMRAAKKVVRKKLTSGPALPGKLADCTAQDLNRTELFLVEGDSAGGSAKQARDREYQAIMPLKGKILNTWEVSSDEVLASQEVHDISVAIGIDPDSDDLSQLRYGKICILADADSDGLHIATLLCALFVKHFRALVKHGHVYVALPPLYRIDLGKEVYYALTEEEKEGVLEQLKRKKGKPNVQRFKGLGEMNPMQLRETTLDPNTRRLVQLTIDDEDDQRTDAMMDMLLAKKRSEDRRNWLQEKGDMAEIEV

Escherichia coli [5] = assay: Antibacterial activity against Escherichia coli N43 expressing efflux pump mutant incubated for 24 hrs by broth microdilution method; type: functional; conditions: N43, 24 h
Staphylococcus aureus [6] = assay: Antibacterial activity against Staphylococcus aureus ATCC 29213 incubated for 24 hrs in presence of 50% horse serum by broth microdilution method; type: functional; conditions: ATCC 29213, 24 h
Staphylococcus aureus [7] = assay: Potency shift, ratio of MIC against Staphylococcus aureus ATCC 29213 in presence of 50% horse serum to MIC against taphylococcus aureus ATCC 29213 in absence of 50% horse serum; type: functional
[8] = Retention time of the compound by HPLC method; type: physicochemical
Streptococcus pyogenes [9] = assay: Antibacterial activity against Streptococcus pyogenes ATCC 51339 expressing ParE A53S mutant incubated for 24 hrs by broth microdilution method; type: functional; conditions: ATCC 51339, 24 h
Staphylococcus aureus [10] = assay: Antibacterial activity against Staphylococcus aureus ATCC 29213 expressing GyrB T173N and ParE T167N mutant incubated for 24 hrs by broth microdilution method; type: functional; conditions: ATCC 29213, 24 h
Enterococcus faecalis = assay: Antibacterial activity against Enterococcus faecalis ATCC 29212 incubated for 24 hrs by broth microdilution method; type: functional; conditions: ATCC 29212, 24 h
[11] = tested on: Staphylococcus epidermidis; assay: Antibacterial activity against Staphylococcus epidermidis ATCC 12228 incubated for 24 hrs by broth microdilution method; type: functional; conditions: ATCC 12228, 24 h
Streptococcus pyogenes [12] = assay: Antibacterial activity against Streptococcus pyogenes ATCC 51339 incubated for 24 hrs by broth microdilution method; type: functional; conditions: ATCC 51339, 24 h
Haemophilus influenzae = assay: Antibacterial activity against Haemophilus influenzae ATCC 49247 incubated for 24 hrs by broth microdilution method; type: functional; conditions: ATCC 49247, 24 h
Staphylococcus aureus [13] = assay: Antibacterial activity against Staphylococcus aureus ATCC 29213 expressing GyrB T173N mutant incubated for 24 hrs by broth microdilution method; type: functional; conditions: ATCC 29213, 24 h
Streptococcus pneumoniae = assay: Antibacterial activity against Streptococcus pneumoniae ATCC 49616 incubated for 24 hrs by broth microdilution method; type: functional; conditions: ATCC 49616, 24 h

| IC50 (DNA gyrase subunit B) [nM] | IC50 [3] [nM] | IC50 [4] [nM] | Structure (SMILES) | MIC (Escherichia coli [1]) [µg/mL] | MIC (Staphylococcus aureus [2]) [µg/mL] | IC50 (DNA gyrase) [nM] | MIC (Escherichia coli [5]) [µg/mL] | MIC (Staphylococcus aureus [6]) [µg/mL] | Ratio (Staphylococcus aureus [7]) | Retention_time [8] [min] | MIC (Streptococcus pyogenes [9]) [µg/mL] | MIC (Staphylococcus aureus [10]) [µg/mL] | MIC (Enterococcus faecalis) [µg/mL] | MIC [11] [µg/mL] | MIC (Streptococcus pyogenes [12]) [µg/mL] | MIC (Haemophilus influenzae) [µg/mL] | MIC (Staphylococcus aureus [13]) [µg/mL] | MIC (Streptococcus pneumoniae) [µg/mL] |
| --- | --- | --- | --- | --- | --- | --- | --- | --- | --- | --- | --- | --- | --- | --- | --- | --- | --- | --- |
| 24 | 86 | 940 | CCNC(=O)Nc1cc(Nc2ccc(O)cc2)c(C(=O)Nc2cccnc2)cn1 | > 64 | 8 (≈ 20.4 µM) | 28 |  |  |  |  |  |  |  |  |  |  |  |  |
|  |  |  | CCNC(=O)Nc1cc(Nc2ccccc2)c(C(=O)Nc2ccc(NC(C)=O)nc2)cn1 | > 64 | 2 (≈ 4.61 µM) | 39 | > 64 | 8 | 4 | 1.45 | 2 (≈ 4.61 µM) | > 64 | 0.125 (≈ 0.288 µM) | 0.25 (≈ 0.577 µM) | 0.5 (≈ 1.15 µM) | > 64 | > 64 | 0.125 (≈ 0.288 µM) |
|  |  |  | CCNC(=O)Nc1cc(Nc2ccccc2)c(C(=O)Nc2ccc(N3CCOCC3)nc2)cn1 | > 64 | 2 (≈ 4.33 µM) | 110 | > 64 | 16 | 8 | 1.47 | 4 (≈ 8.67 µM) | > 64 | 0.25 (≈ 0.542 µM) | 1 (≈ 2.17 µM) | 1 (≈ 2.17 µM) | > 64 | > 64 | 0.5 (≈ 1.08 µM) |
|  |  |  | CCNC(=O)Nc1cc(Nc2ccccc2)c(C(=O)Nc2ccccc2)cn1 | > 64 | 1 (≈ 2.66 µM) | 40 | 8 (≈ 21.3 µM) |  |  | 1.58 | 16 (≈ 42.6 µM) | > 64 | 0.25 (≈ 0.666 µM) | 0.25 (≈ 0.666 µM) | 2 (≈ 5.33 µM) | > 64 | 2 (≈ 5.33 µM) | 1 (≈ 2.66 µM) |
|  |  |  | CCNC(=O)Nc1cc(Nc2cccnc2)c(C(=O)Nc2ccccc2)cn1 |  | 1 (≈ 2.66 µM) | 430 |  | 2 | 2 | 1.46 |  |  | 0.25 (≈ 0.664 µM) |  | 1 (≈ 2.66 µM) | > 64 |  |  |
|  |  |  | CCNC(=O)Nc1cc(-n2cccn2)c(C(=O)Nc2cccc(Cl)c2)cn1 | > 64 | 8 (≈ 20.8 µM) | 2960 | 32 (≈ 83.2 µM) |  |  | 1.83 | 16 (≈ 41.6 µM) | > 64 | 1 (≈ 2.6 µM) | 2 (≈ 5.2 µM) | 4 (≈ 10.4 µM) | > 64 | 32 (≈ 83.2 µM) | 1 (≈ 2.6 µM) |
|  |  |  | CCNC(=O)Nc1cc(Nc2ccccc2)c(C(=O)Nc2cccnc2)cn1 | > 64 | 1 (≈ 2.66 µM) | 170 | 8 (≈ 21.3 µM) | 4 | 4 | 1.36 | 2 (≈ 5.31 µM) | > 64 | 0.125 (≈ 0.332 µM) | 0.25 (≈ 0.664 µM) | 1 (≈ 2.66 µM) | > 64 | 4 (≈ 10.6 µM) | 0.25 (≈ 0.664 µM) |
|  |  | 780 | CCNC(=O)Nc1cc(Nc2cccc(O)c2)c(C(=O)Nc2cccnc2)cn1 | > 64 |  | 36 |  |  |  |  |  |  |  |  |  |  |  |  |
|  |  |  | CCNC(=O)Nc1cc(Nc2ccccc2)c(C(=O)Nc2cccc(C)c2)cn1 | > 64 | 1 (≈ 2.57 µM) | 140 | > 64 |  |  | 1.68 | > 64 | > 64 | 0.125 (≈ 0.321 µM) | 0.5 (≈ 1.28 µM) | 2 (≈ 5.14 µM) | > 64 | > 64 | 0.5 (≈ 1.28 µM) |
| 41 | 800 | 42000 | CCNC(=O)Nc1cc(Nc2ccc(OC)cc2OC)c(C(=O)Nc2cccnc2)cn1 | > 64 | 1 (≈ 2.29 µM) | 46 |  |  |  |  |  |  |  |  |  |  |  |  |
